The source made the active and inactive calls. The rule behind the calls is not given here.
How the values were obtained:
[1] = biological target: Beta-2 adrenergic receptor (Cavia porcellus) (UniProt Q8K4Z4); details: Trachea
[2] = biological target: Beta-2 adrenergic receptor (Cavia porcellus) (UniProt Q8K4Z4); details: Trachea; remark: listed apart in the source
[3] = Octanol-water partition coefficient, log P of the compound; format: physicochemical
Cavia porcellus [4] = organism: Cavia porcellus; test: Agonist activity at alpha-adrenergic receptor in guinea pig aortic strip assessed as induction of contraction
Outline: (§1)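 Spirally cut thoracic aortic strip (3 cm × 2 mm) from male guinea pig (400–900 g), in modified Krebs at 37.0 °C, gassed 95% O2/5% CO2. Initial tension 0.5 g, equilibrated ≥2 h. Isometric contraction recorded over cumulative dose-response curves, with each dose held until the response levelled (10 min). Responses expressed as % of maximum contraction to 10⁻⁴ M norepinephrine added after the last dose.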

[5] = Competitive inhibition of tyrosine hydroxylase (unknown origin); design: species or system Homo sapiens
Rattus norvegicus [6] = test: Hypertensive effect in Wistar rat assessed as mean arterial pressure at 10 umol/kg; format: functional, Artery
Outline: (§2)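 Rats given 1 or 10 μmol/kg iv as a 0.5 mL/kg saline bolus. Mean arterial pressure recorded and the pressor response corrected for the saline injection artifact. Reserpine groups received 2.5 mg/kg ip at 48 and 24 h before. Phentolamine 10 mg/kg iv was given 1 min before dosing. Means ± SEM, n=3–6.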

Rattus norvegicus [7] = test: Hypertensive effect in Wistar rat assessed as mean arterial pressure at 1 umol/kg; format: functional, Artery
Outline: as §2

Rattus norvegicus [8] = test: Hypertensive effect in Wistar rat assessed as mean arterial pressure at 10 umol/kg in presence of phentolamine; format: functional, Artery
Outline: as §2

Rattus norvegicus [9] = test: Hypertensive effect in Wistar rat assessed as mean arterial pressure at 10 umol/kg in presence of phentolamine and reserpine; format: functional, Artery
Outline: as §2

Rattus norvegicus [10] = test: Hypertensive effect in Wistar rat assessed as mean pressor response at 1 umol/kg; format: functional
Outline: as §2

Rattus norvegicus [11] = test: Hypertensive effect in Wistar rat assessed as mean pressor response at 1 umol/kg in presence of reserpine; format: functional
Outline: as §2

Rattus norvegicus [12] = test: Hypertensive effect in Wistar rat assessed as mean pressor response at 10 umol/kg; format: functional
Outline: as §2

Rattus norvegicus [13] = test: Hypertensive effect in Wistar rat assessed as mean pressor response at 10 umol/kg in presence of reserpine; format: functional
Outline: as §2

Rattus norvegicus [14] = test: Hypertensive effect in Wistar rat assessed as mean pressor response at 10 umol/kg in presence of phentolamine; format: functional
Outline: as §2

Rattus norvegicus [15] = test: Hypertensive effect in Wistar rat assessed as mean pressor response at 10 umol/kg in presence of phentolamine and reserpine; format: functional
Outline: as §2

Rattus norvegicus [16] = test: Hypertensive effect in Wistar rat assessed as increase in mean arterial pressure at 10 umol/kg relative to control; format: functional, Artery
Outline: as §2

Rattus norvegicus [17] = test: Hypertensive effect in Wistar rat assessed as increase in blood pressure at 20 umol/kg administered repeatedly in presence of reserpine; format: functional
Outline: (§3)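 Reserpine-pretreated rat given repeated iv injections of 20 μmol/kg, then 128 μmol/kg infused over 90 s. Arterial blood pressure recorded continuously, including time to return to preinjection level.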

Rattus norvegicus [18] = test: Hypertensive effect in Wistar rat assessed as increase in blood pressure at 20 umol/kg administered repeatedly followed by infusion of 128 umol/kg for 90 secs in presence of reserpine; format: functional
Outline: as §3

Rattus norvegicus [19] = test: Hypertensive effect in Wistar rat assessed as increase in blood pressure at 20 umol/kg administered repeatedly after 15 mins in presence of reserpine; format: functional, organism-based
Outline: as §3

Rattus norvegicus [20] = test: Hypertensive effect in Wistar rat assessed as tachyphylaxis at 20 umol/kg administered repeatedly followed by infusion of 128 umol/kg for 90 secs in presence of reserpine; format: functional, organism-based
Outline: as §3

Cavia porcellus [21] = organism: Cavia porcellus; test: Agonist activity at alpha-adrenergic receptor in guinea pig aortic strip assessed as induction of contraction relative to norepinephrine
Outline: as §1

Cavia porcellus [22] = organism: Cavia porcellus; test: Agonist activity at alpha-adrenergic receptor in guinea pig aortic strip assessed as induction of contraction up to 3 x 10^-3 M in presence of phentolamine
Rattus norvegicus [23] = test: Hypertensive effect in Wistar rat assessed as mean arterial pressure at 10 umol/kg in presence of reserpine; format: functional, Artery
Outline: as §2

Rattus norvegicus [24] = test: Hypertensive effect in Wistar rat assessed as mean arterial pressure at 1 umol/kg in presence of reserpine; format: functional, Artery
Outline: as §2

Rattus norvegicus [25] = test: Hypertensive effect in Wistar rat assessed as increase in heart rate at 1 nmol/kg (reference value: 1 +/- 0.1 beats/min); format: functional
Outline: (§4)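 Intact rats; femoral or jugular vein cannulated. Doses of 1–1000 nmol/kg given as a 0.5 mL/kg iv saline bolus, each followed by a heparinized saline flush. Arterial pressure and heart rate taken from the oxygraph recording. A saline control was injected first. For the propranolol group, 1.0 mg/kg propranolol was given 5 min before 1.0 μmol/kg. Means ± SEM, n=3–4.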

Rattus norvegicus [26] = test: Hypertensive effect in Wistar rat assessed as increase in heart rate at 10 nmol/kg (reference value: 1 +/- 0.1 beats/min); format: functional
Outline: as §4

Rattus norvegicus [27] = test: Hypertensive effect in Wistar rat assessed as increase in heart rate at 100 nmol/kg up to 1 min (reference value: 1 +/- 0.1 beats/min); format: functional; details: in the assay text read “up to 15 mins” for “up to 1 min”
Outline: as §4

Rattus norvegicus [28] = test: Hypertensive effect in Wistar rat assessed as increase in heart rate at 1000 nmol/kg (reference value: 1 +/- 0.1 beats/min); format: functional
Outline: as §4

Rattus norvegicus [29] = test: Hypertensive effect in Wistar rat assessed as increase in heart rate at 1000 nmol/kg in presence of propranolol (reference value: 1 +/- 0.1 beats/min); format: functional
Outline: as §4

Rattus norvegicus [30] = test: Hypertensive effect in Wistar rat assessed as change in mean arterial pressure at 1 nmol/kg (reference value: 7 +/- 2 mmHg); format: functional, Artery
Outline: as §4

Rattus norvegicus [31] = test: Hypertensive effect in Wistar rat assessed as change in mean arterial pressure at 10 nmol/kg (reference value: 7 +/- 2 mmHg); format: functional, Artery
Outline: as §4

Rattus norvegicus [32] = test: Hypertensive effect in Wistar rat assessed as change in mean arterial pressure at 100 nmol/kg up to 15 mins (reference value: 7 +/- 2 mmHg); format: functional, Artery; details: in the assay text read “up to 1 min” for “up to 15 mins”
Outline: as §4

Rattus norvegicus [33] = test: Hypertensive effect in Wistar rat assessed as change in mean arterial pressure at 1000 nmol/kg (reference value: 7 +/- 2 mmHg); format: functional, Artery
Outline: as §4

Rattus norvegicus [34] = test: Hypertensive effect in Wistar rat assessed as change in mean arterial pressure at 1000 nmol/kg in presence of propranolol (reference value: 7 +/- 2 mmHg); format: functional, Artery
Outline: as §4

[35] = biological target: Beta-1 adrenergic receptor (Cavia porcellus) (UniProt B0FL73); test: Agonist activity at beta-1 adrenergic receptor in guinea pig atria assessed as effect on atrial rate relative to (R,S)-isoproterenol; details: Cardiac atrium
Sequence of Beta-1 adrenergic receptor (Cavia porcellus) (B0FL73 1-467): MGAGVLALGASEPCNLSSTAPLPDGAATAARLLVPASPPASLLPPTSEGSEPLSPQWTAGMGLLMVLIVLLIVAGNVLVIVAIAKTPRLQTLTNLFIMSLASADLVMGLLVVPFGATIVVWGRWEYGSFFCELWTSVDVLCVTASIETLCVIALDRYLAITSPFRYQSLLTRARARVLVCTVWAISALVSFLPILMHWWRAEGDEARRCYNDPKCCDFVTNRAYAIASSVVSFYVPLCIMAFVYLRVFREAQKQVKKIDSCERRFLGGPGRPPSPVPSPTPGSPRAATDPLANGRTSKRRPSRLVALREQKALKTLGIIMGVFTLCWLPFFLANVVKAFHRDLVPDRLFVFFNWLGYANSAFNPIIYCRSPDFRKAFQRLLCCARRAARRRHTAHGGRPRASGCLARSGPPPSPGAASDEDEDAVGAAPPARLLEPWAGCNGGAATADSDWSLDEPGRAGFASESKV
Outline: (§5)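 Guinea pig atria (male, 400–900 g; some given reserpine 5.0 mg/kg ip 24 h before) in oxygenated bath at 37.0 °C, diastolic tension 1 g, steady beating reached first. Cumulative doses given 1 min apart. […] Points are means of ≥4 atria.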

[36] = biological target: Beta-1 adrenergic receptor (Cavia porcellus) (UniProt B0FL73); test: Agonist activity at beta-1 adrenergic receptor in guinea pig atria assessed as effect on force of atrial contraction relative to (R,S)-isoproterenol; details: Cardiac atrium
Outline: as §5

[37] = biological target: Beta-1 adrenergic receptor (Cavia porcellus) (UniProt B0FL73); test: Ionotropic activity at beta-1 adrenergic receptor in guinea pig atria assessed as effect on atrial rate up to 3 x 10^-4 M in presence of propranolol; details: Cardiac atrium, in the assay text read “force of atrial contraction” for “atrial rate”
Outline: (§6)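 Cumulative dosing of guinea pig atria up to 3×10⁻⁴ M with 10⁻⁶ M propranolol in the bath, at 37.0 °C with 1 g diastolic tension.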

[38] = biological target: Beta-1 adrenergic receptor (Cavia porcellus) (UniProt B0FL73); test: Positive chronotropic activity at beta-1 adrenergic receptor in guinea pig atria assessed as effect on force of atrial contraction up to 3 x 10^-4 M in presence of propranolol; details: Cardiac atrium, in the assay text read “atrial rate” for “force of atrial contraction”
Outline: as §6

[39] = biological target: Beta-2 adrenergic receptor (Cavia porcellus) (UniProt Q8K4Z4); test: Agonist activity at beta-2 adrenergic receptor in guinea pig trachea assessed as tracheal relaxation relative to (R,S)-isoproterenol; design: Activity: scale not given: the % may be the effect or the level left
Outline: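 Tracheal chain from male guinea pig (some reserpine-pretreated, 5.0 mg/kg ip 24 h before), equilibrated 30 min at 1 g tension and contracted with 3.0×10⁻⁶ M methacholine for 10 min.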

Cavia porcellus [40] = organism: Cavia porcellus; test: Ratio of relative activity for guinea pig beta-2 adrenergic receptor to relative activity for guinea pig beta-1 adrenergic receptor
[41] = biological target: Beta-2 adrenergic receptor (Cavia porcellus) (UniProt Q8K4Z4); test: Agonist activity at beta-2 adrenergic receptor in guinea pig trachea assessed as tracheal relaxation in presence of propranolol
[42] = biological target: Beta-1 adrenergic receptor (Cavia porcellus) (UniProt B0FL73); details: Cardiac atrium
[43] = biological target: Beta-1 adrenergic receptor (Cavia porcellus) (UniProt B0FL73); details: Cardiac atrium; remark: listed apart in the source
Felis catus = test: Inhibition of isoproterenol-induced tachycardia in cat at 100 ug/kg; format: functional

Sequence of Beta-2 adrenergic receptor (Cavia porcellus) (Q8K4Z4 whole entry, looked up): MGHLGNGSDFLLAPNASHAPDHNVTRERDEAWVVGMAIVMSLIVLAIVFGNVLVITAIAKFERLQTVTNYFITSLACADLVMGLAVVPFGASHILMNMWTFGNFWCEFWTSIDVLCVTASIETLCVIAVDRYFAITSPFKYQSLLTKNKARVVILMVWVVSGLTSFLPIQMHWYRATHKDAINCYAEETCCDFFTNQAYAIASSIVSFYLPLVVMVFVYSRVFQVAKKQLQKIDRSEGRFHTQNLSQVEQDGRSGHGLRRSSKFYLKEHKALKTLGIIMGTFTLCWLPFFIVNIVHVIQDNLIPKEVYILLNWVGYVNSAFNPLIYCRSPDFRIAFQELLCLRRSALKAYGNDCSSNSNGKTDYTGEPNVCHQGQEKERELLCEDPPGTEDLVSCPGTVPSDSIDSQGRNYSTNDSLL

CC(C)NCC(O)c1ccc(O)c(O)c1 (racemic)
ED50 [1]: 7.8 ×10⁻⁸ M | pD2 [1]: 7.1 | ED50 [2]: 2.1 ×10⁻⁸ M

Oc1ccccc1O [CATECHOL]
logP [3]: 0.88

NC[C@H](O)c1ccc(O)c(O)c1
ED50 (Cavia porcellus [4]): 1.1 µM

N[C@@H](Cc1ccc2[nH]cnc2c1)C(=O)O
Ki [5]: 20 µM

NCC(O)c1ccc2[nH]cnc2c1 (racemic)
Activity (Rattus norvegicus [6]): 98 mmHg | Activity (Rattus norvegicus [7]): 82 mmHg | Activity (Rattus norvegicus [8]): 46 mmHg | Activity (Rattus norvegicus [9]): 48 mmHg | Activity (Rattus norvegicus [10]): 8 mmHg | Activity (Rattus norvegicus [11]): 9 mmHg | Activity (Rattus norvegicus [12]): 39 mmHg | Activity (Rattus norvegicus [13]): 40 mmHg | Activity (Rattus norvegicus [14]): -4 mmHg | Activity (Rattus norvegicus [15]): -5 mmHg | Activity (Rattus norvegicus [16]): 40% | ED50 (Cavia porcellus [4]): 8 µM | Activity (Rattus norvegicus [17]): 150 mmHg | Activity (Rattus norvegicus [18]): 150 mmHg | Activity (Rattus norvegicus [19]): inactive | Activity (Rattus norvegicus [20]): inactive | Activity (Cavia porcellus [21]): 41% | Activity (Cavia porcellus [22]): inactive | Activity (Rattus norvegicus [23]): 70 mmHg | Activity (Rattus norvegicus [24]): 73 mmHg

CC(C)NCC(O)c1ccc2[nH]cnc2c1 (racemic)
Activity (Rattus norvegicus [25]): 1 bpm | Activity (Rattus norvegicus [26]): 12 bpm | Activity (Rattus norvegicus [27]): 65 bpm | Activity (Rattus norvegicus [28]): 59 bpm | Activity (Rattus norvegicus [29]): 13 bpm | Activity (Rattus norvegicus [30]): 4 mmHg | Activity (Rattus norvegicus [31]): -6 mmHg | Activity (Rattus norvegicus [32]): -12 mmHg | Activity (Rattus norvegicus [33]): -30 mmHg | Activity (Rattus norvegicus [34]): 3 mmHg | %max [35]: 50% | Activity [35]: 0.355% | %max [36]: 33% | Activity [37]: inactive | Activity [38]: inactive | %max [39]: 58% | Activity [39]: 4.79% | Ratio (Cavia porcellus [40]): 13.5 | fold change (FC) [41]: 2 | ED50 [42]: 6.2 µM | pD2 [42]: 5.21 | ED50 [43]: 3.8 µM | pD2 [43]: 5.42 | ED50 [1]: 1.6 µM | pD2 [1]: 5.78

CC(C)NCC(O)c1ccc2[nH]c(=O)[nH]c2c1 (configuration not stated)
inhibition in vivo at 0.1 mg/kg (Felis catus): 35%

Source: ChEMBL document CHEMBL3272094 (J Med Chem, 1978)
